Assay outcomes from PubChem BioAssay.
CHRM4 antagonist: human M4 muscarinic receptor antagonists, primary screen, CHO cells, Fluo-8 calcium fluorescence | Muscarinic acetylcholine receptor M4 (Homo sapiens), P08173 | CHO-hM4 cells, ACh EC80 | inhibition, % at 3 µM | 360,000 tested, 0.73% active | AID 624125, 2012;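 active = inhibition above its plate's cutoff, the mean inhibition of sample wells plus 3 SD, cut at about 27% in these data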;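 note: 0% = acetylcholine EC80 with DMSO and 100% = DMSO without agonist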
CHRM5 agonist: human M5 muscarinic receptor agonists, primary screen, CHO-K1 cells, Fluo-8 calcium fluorescence | 360,000 tested, 0.19% active | Muscarinic acetylcholine receptor M5 (Homo sapiens), P08912 | activation, % at 3 µM | AID 624037, 2012 | CHO-K1 hM5 cells; 0% DMSO wells, 100% maximal acetylcholine response;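 active = activation above the run's mean over test compounds plus 3 SD, cut at about 23% in these data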;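 note: signal is peak over basal fluorescence ratio across the kinetic read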
Target sequence (P08912 whole entry, looked up): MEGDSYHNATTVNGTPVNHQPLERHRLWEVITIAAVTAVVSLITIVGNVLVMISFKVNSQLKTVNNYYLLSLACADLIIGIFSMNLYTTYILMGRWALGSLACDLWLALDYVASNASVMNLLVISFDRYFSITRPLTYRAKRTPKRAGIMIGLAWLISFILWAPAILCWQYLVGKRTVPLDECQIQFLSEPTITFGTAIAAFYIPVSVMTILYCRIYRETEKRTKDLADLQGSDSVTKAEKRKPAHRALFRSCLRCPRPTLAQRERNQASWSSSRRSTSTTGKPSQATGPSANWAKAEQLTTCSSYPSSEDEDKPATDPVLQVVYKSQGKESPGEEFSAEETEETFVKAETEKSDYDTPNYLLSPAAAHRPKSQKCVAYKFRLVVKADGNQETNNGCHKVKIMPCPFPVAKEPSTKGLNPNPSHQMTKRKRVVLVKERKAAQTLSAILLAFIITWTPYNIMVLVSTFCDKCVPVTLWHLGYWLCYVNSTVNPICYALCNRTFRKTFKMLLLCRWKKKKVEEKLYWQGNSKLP
CHRM4 PAM: human M4 muscarinic receptor positive allosteric modulators, primary screen, CHO-K1 cells, Fluo-8 calcium fluorescence. AID 624126, 2012. CHO-K1 hM4/Gqi5, ACh EC20; 0% = ACh EC20, 100% = maximal ACh. 360,000 tested, 0.4% active. activation, % at 3 µM;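 active = activation above its plate's cutoff, the mean activation of sample wells plus 3 SD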
M4 ag: human M4 muscarinic receptor agonists, primary screen, CHO-K1 cells, Fluo-8 calcium fluorescence. Muscarinic acetylcholine receptor M4 (Homo sapiens), P08173. CHO-K1 hM4/Gqi5; vehicle 0%, full acetylcholine response 100%. activation, % at 3 µM. 360,000 tested, 0.14% active. AID 624127, 2012;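 active = activation above the run mean over all test wells plus 3 SD, cut at about 32% in these data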;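 note: peak over basal fluorescence ratio per well then scaled between controls; 0% = DMSO wells and 100% = acetylcholine at EC100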
CHRM5 PAM: human M5 muscarinic receptor positive allosteric modulators, primary screen, CHO-K1 cells, Fluo-8 calcium fluorescence. Muscarinic acetylcholine receptor M5 (Homo sapiens), P08912. CHO-K1 hM5, ACh EC20 PAM; 0% = ACh EC20, 100% = ACh EC100. activation, % at 3 µM. 360,000 tested, 0.3% active. AID 624038, 2012;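 active = activation above the run cutoff, the mean activation of all test compounds plus 3 SD, cut at about 18% in these data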
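Assay system: CHO-K1 hM5 cells. Also added: acetylcholine at EC20 concentration, added after compound. Dosing: 3 µM, single dose. Times: compound preincubation 140 s before EC20 acetylcholine addition. Signal: Fluo-8 calcium fluorescence. Measure: % activation relative to EC20 and EC100 ACh responses. Repeats: singlicate, one well per test compound.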
M5 antag: human M5 muscarinic receptor antagonists, primary screen, CHO cells, Fluo-8 calcium fluorescence | Muscarinic acetylcholine receptor M5 (Homo sapiens), P08912 | CHO-hM5 cells, ACh EC80 | inhibition, % at 3 µM | 360,000 tested, 0.59% active;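 active = inhibition above a per-plate cutoff, the mean of that plate's test compounds plus 3 SD, cut at about 27% in these data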;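 note: 0% = acetylcholine EC80 with DMSO and 100% = DMSO without agonist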
The depositor's hits bear a star; + = active, no number. An excerpt weighted towards active compounds, which were near 1.8% of everything screened.

SMILES	CHRM4 antagonist	CHRM5 agonist	CHRM4 PAM	M4 ag	CHRM5 PAM	M5 antag
COc1ccc(NC(=O)CN(C)C(=O)CCC2CCCC2)cc1	-3	-1	1	1	-8	30*
O=C(O)Cc1ccc(S(=O)(=O)N2CCCC2)s1	-1	4	2	0	-1	3
CCCC(C)c1nnc(NC(=O)C2CCCO2)s1 (stereo unspecified)	30*	-7	-13	0	-12	5
O=C(O)CSc1nnc(CSc2nc3ccccc3s2)n1-c1ccccc1	-18	-4	12	1	20*	-4
CN(C)c1cccc(C(=O)OCC(=O)NC2CCCC2)c1	-4	-2	-2	0	0	-4
CC(=O)OCCCN(C)CC/C=C1/c2ccccc2CSc2ccccc21	36*	-20	-53	3	-35	19
CCOc1ccccc1CNn1cnnc1SCC(=O)NC(C)(C)C	-1	1	-5	1	0	-1
CC(C)OC(=O)Nc1ccc2c(c1)N(C(=O)N1CCN(C)CC1)c1ccccc1CC2	28*	-18	-14	1	-29	46*
COc1cc(/C=C/C(=O)OCC(=O)N2CC(C)OC(C)C2)ccc1OCC#N (stereo unspecified)	-4	2	-1	0	2	-3
CC(=O)Nc1ccc(OCC(O)Cn2c3ccccc3c3ccccc32)c(C)c1 (stereo unspecified)	27*	11	-11	26	-12	15
O=C(Cc1ccc(NC(=O)C2CCCN(C(=O)C3CC3)C2)cc1)Nc1cccc(C(=O)N2CCCCC2)c1 (stereo unspecified)	-12	-2	4	0	0	-4
Cc1ccc(C(=O)CCC(=O)OC(C)C(=O)NC2CCCCC2C)cc1 (stereo unspecified)	-10	-1	7	-1	16	6
CCOC(=O)N1CCN(C(=O)CSCC(=O)Nc2nc(-c3ccc(OC)cc3)cs2)CC1	6	6	-6	5	-1	3
O=C(O)c1cccc(-c2ccc(/C=N/Nc3ccc([N+](=O)[O-])cc3)o2)c1	27*	34*	-17	12	-16	34*
Cn1c(CCN2CCN(c3ccccn3)CC2)nc2cc(NS(=O)(=O)c3ccc(Cl)cc3)ccc21	21	-7	-14	20	-16	27*
CC1(C(=O)Nc2cccc(-n3cnnn3)c2)Cc2ccccc2C(=O)O1 (stereo unspecified)	-5	6	0	4	-5	0
COc1ccc([C@H]2CC(=O)C=C(c3ccc(C)c(F)c3)C2)cc1	3	-4	6	0	1	9
COc1ccc(C2=NOC(C(=O)NCc3ccc(F)cc3)C2)cc1 (stereo unspecified)	10	1	0	0	-4	0
COc1ccccc1CCNC(=O)C(=O)Nc1cc2c3c(c1)CC(=O)N3CCC2	-9	1	-4	3	-6	3
COC(=O)[C@H](C)NC(=O)NCCC1=CCCCC1	-4	-1	-5	0	-4	10
CC(C)CCN1C(=O)c2cccc3c(N)ccc(c23)C1=O	47*	313*	-18	97*	-32	70*
Cc1ccccc1NC(=O)N1CCN(c2ncccn2)CC1	-14	-4	8	1	4	-12
CCOC(=O)c1sc(NC(=O)Nc2ccccc2Cl)cc1C	-20	3	-6	10	-22	21
Cc1ccc2c(c1)C(=O)C(=O)N2Cc1ccc(C(F)(F)F)cc1	-5	44*	-3	32*	7	-1
